Measurements taken from PMC7557949 (ACS Omega, 2020).
≈ marks a conversion by molar mass, not a printed value.

What was measured:
K. pneumonia (ATCC:4415) [1] = test: Agar well diffusion, inhibition zone; type: cell-based, Klebsiella pneumonia; conditions: 15 mg/mL, 100 μL per well; mm ± SD
Summary of the method: (§1)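 Agar well diffusion. Saline inoculum adjusted to McFarland 0.5 ([…]), i.e. OD 0.13 at 625 nm, and swabbed over dried agar. After 15 min drying, 6 mm wells received 100 μL of test compound at 15 mg/mL. Plates incubated at 37 °C; bacterial zones read in mm after 24 h incubation […]. Triplicate, reported as mm ± SD. Gentamicin and ampicillin served as reference drugs.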

coxsackievirus B4 (CBV4) = test: Plaque assay, antiviral activity against CBV4; type: cell-based; conditions: nontoxic dose of compound; average of three independent measurements
Summary of the method: (§2)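 Plaque reduction. Nontoxic dilutions of test compound were mixed 1:1 with virus at 1 × 105, 1 × 106 or 1 × 107, for 0.5 h at 37 °C. 10-fold dilutions went onto BGM (CBV4), FRHK4 (HAV HM 175) or Hep-2 (adenovirus 7), with 1 h adsorption at 37 °C. Overlay was 2× DMEM plus 1% agarose. Cells were formalin-fixed and crystal violet-stained, and plaques counted. Triplicate. IC50 is the half-maximal plaque-reduction concentration.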

[2] = test system: adenovirus type 7 (HAdV7); test: Plaque assay, antiviral activity against adenovirus type 7; type: cell-based; conditions: nontoxic dose of compound; average of three independent measurements
Summary of the method: as §2

[3] = test system: herpes simplex virus type 1 (HSV-1); test: Plaque assay, antiviral activity against HSV-1; type: cell-based; conditions: for IC50: Human alphaherpesvirus 1, Vero
[4] = test system: P. aeruginosa (ATCC:27853); test: Agar well diffusion, inhibition zone; type: cell-based, Pseudomonas aeruginosa; conditions: 15 mg/mL, 100 μL per well; mm ± SD
Summary of the method: as §1

C. albicans (ATCC:10231) [5] = test: Agar well diffusion, inhibition zone; type: cell-based, Candida albicans; conditions: 15 mg/mL, 100 μL per well; mm ± SD
Summary of the method: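 Fungal plates were poured and agar dried 15 min. 6 mm wells were cut with a sterile borer and filled with 100 μL test compound solution at 15 mg/mL. Inhibition zone diameter (mm) was read after 48 h incubation. Triplicate, reported as mm ± SD.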

[6] = test system: hepatitis A virus HM 175 (HAV HM 175); test: Plaque assay, antiviral activity against HAV HM 175; type: cell-based; conditions: for mean % of reduction, HAV HM 175: nontoxic dose of compound, average of three independent measurements
Summary of the method: as §2

[7] = test system: ED-43/SG-Feo (VYG) replicon of hepatitis C virus genotype 4a (HCVcc); test: Antiviral bioassay against ED-43/SG-Feo; type: cell-based; conditions: nontoxic dose of compound; average of three independent measurements
Summary of the method: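 Huh 7.5 cells carrying the ED-43/SG-Feo (VYG) HCV genotype 4a subgenomic replicon were treated with the nontoxic dose of test compound. Replicon RNA copies were quantified by TaqMan qRT-PCR, and the result was expressed as percent reduction.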

E. coli (ATCC:3008) [8] = test: Agar well diffusion, inhibition zone; type: cell-based, Escherichia coli; conditions: 15 mg/mL, 100 μL per well; mm ± SD
Summary of the method: as §1

S. aureus (ATCC:6538) [9] = test: Agar well diffusion, inhibition zone; type: cell-based, Staphylococcus aureus; conditions: for diameter of the IZ, S. aureus (ATCC:6538): 15 mg/mL, 100 μL per well, mm ± SD; for zone of inhibition at 15000 µg/mL: Staphylococcus aureus, 24 h, read-out: diameter of the IZ, S. aureus (ATCC:6538)
Summary of the method: as §1

S. mutans (ATCC:25175) [10] = test: Agar well diffusion, inhibition zone; type: cell-based; conditions: for diameter of the IZ, S. mutans (ATCC:25175): 15 mg/mL, 100 μL per well, mm ± SD; for zone of inhibition at 15000 µg/mL: Streptococcus mutans, 24 h, read-out: diameter of the IZ, S. mutans (ATCC:25175)
Summary of the method: as §1

[11] = Cytotoxicity test on BGM cell line; type: cell-based; conditions: African green monkey, uninfected BGM cells
Summary of the method: (§3)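 Test compound was dissolved at 50 mg/mL in DMSO and decontaminated with 100× antimycotic–antibiotic mix. Cells were seeded at 2 × 10^5 cells/mL and grown 24 h at 37 °C, 5% CO2, to monolayers. Bi-fold dilutions in DMEM were applied for 72 h. Read by daily microscopy for morphology and by trypan blue (0.4%) viable counts. CC50 taken as the concentration giving 50% of untreated-cell OD492.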

[12] = Cytotoxicity test on FRHK-4 cell line; type: cell-based; conditions: rhesus monkey, uninfected FRHK-4 cells
Summary of the method: as §3

Hsp90α = Hsp90α (Homo sapiens, UniProt P07900); test: Hsp90α; type: biochemical; conditions: for inhibition at 0.1 µg/mL: read-out: percentage inhibition of Hsp90α at 0.1 (μg/mL); for inhibition at 1 µg/mL: read-out: percentage inhibition of Hsp90α at 1 (μg/mL); for inhibition at 10 µg/mL: read-out: percentage inhibition of Hsp90α at 10 (μg/mL); for inhibition at 100 µg/mL: read-out: percentage inhibition of Hsp90α at 100 (μg/mL)
Summary of the method: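 AlphaScreen kit assay for Hsp90α C-terminal binding to PPID. Hsp90α was diluted to 1.5 ng/μL in assay buffer and premixed with test compound. The reaction was started with PPID diluted to 10 ng/μL and run 30 min at room temperature. Glutathione acceptor beads were added for 30 min, then streptavidin donor beads for 1 h, and Alpha counts read. Triplicate; percent inhibition calculated against control.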

[13] = Cytotoxicity test on Vero cell line; type: cell-based; conditions: African green monkey, uninfected Vero cells
Summary of the method: as §3

E. coli (ATCC:3008) [14] = test: MIC, twofold serial dilution in agar; type: cell-based; conditions: Escherichia coli, read-out: MIC, E. coli (ATCC:3008)
[15] = molecular target: T1, dihydrofolate reductase (DHFR) (Homo sapiens, UniProt P00374); test: DHFR inhibitor screening assay; type: biochemical; conditions: for IC50: IC50 on the DHFR, average of three measurements; for inhibition at 0.01 µg/mL: read-out: percent inhibition of DHFR at 0.01 (μg/mL); for inhibition at 0.1 µg/mL: read-out: percent inhibition of DHFR at 0.1 (μg/mL); for inhibition at 1 µg/mL: read-out: percent inhibition of DHFR at 1 (μg/mL); for inhibition at 10 µg/mL: read-out: percent inhibition of DHFR at 10 (μg/mL)
T1 sequence (P00374 1-187): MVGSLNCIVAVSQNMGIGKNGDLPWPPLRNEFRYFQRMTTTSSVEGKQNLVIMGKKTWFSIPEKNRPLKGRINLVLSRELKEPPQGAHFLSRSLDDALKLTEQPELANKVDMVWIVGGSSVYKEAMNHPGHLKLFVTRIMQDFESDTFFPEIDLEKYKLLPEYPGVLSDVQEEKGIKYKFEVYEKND

K. pneumonia (ATCC:4415) [16] = test: MIC, twofold serial dilution in agar; type: cell-based; conditions: Klebsiella pneumoniae, read-out: MIC, K. pneumonia (ATCC:4415)
[17] = test system: P. aeruginosa (ATCC:27853); test: MIC, twofold serial dilution in agar; type: cell-based; conditions: Pseudomonas aeruginosa, read-out: MIC, P. aeruginosa (ATCC:27853)
C. albicans (ATCC:10231) [18] = test: MIC, twofold serial dilution in agar; type: cell-based, Candida albicans
Summary of the method: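 Test compound and reference drugs (ampicillin, gentamicin, nystatin) were made as 1000 μg/mL DMSO stocks, then diluted twofold to 500, 250, 125, 62.5 and 31.25 μg/mL. Dilutions were mixed into sterile nutrient agar, and a defined microbial inoculum was applied to the agar surface. Plates incubated at 37 °C in a humid chamber.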

S. mutans (ATCC:25175) [19] = test: MIC, twofold serial dilution in agar; type: cell-based; conditions: Streptococcus mutans, read-out: MIC, S. mutans (ATCC:25175)
S. aureus (ATCC:6538) [20] = test: MIC, twofold serial dilution in agar; type: cell-based; conditions: Staphylococcus aureus, read-out: MIC, S. aureus (ATCC:6538)

Hsp90α, sequence (P07900 535-732 limits assumed): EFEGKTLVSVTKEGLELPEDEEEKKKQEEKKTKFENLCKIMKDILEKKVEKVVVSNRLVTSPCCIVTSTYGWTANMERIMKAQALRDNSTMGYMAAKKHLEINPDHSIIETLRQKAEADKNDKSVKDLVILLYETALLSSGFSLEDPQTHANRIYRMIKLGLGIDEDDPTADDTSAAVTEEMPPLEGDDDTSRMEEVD

| Compound | diameter of the IZ, K. pneumonia (ATCC:4415) (K. pneumonia (ATCC:4415) [1]) | mean % of reduction, adenovirus type 7 [2] [%] | diameter of the IZ, P. aeruginosa (ATCC:27853) [4] | diameter of the IZ, C. albicans (ATCC:10231) (C. albicans (ATCC:10231) [5]) | mean % of reduction, HAV HM 175 [6] [%] | mean % of reduction, HCVcc genotype 4 [7] [%] | diameter of the IZ, E. coli (ATCC:3008) (E. coli (ATCC:3008) [8]) | diameter of the IZ, S. aureus (ATCC:6538) (S. aureus (ATCC:6538) [9]) | diameter of the IZ, S. mutans (ATCC:25175) (S. mutans (ATCC:25175) [10]) | CC50 at 72 h [11] [mg/L] | IC50 [3] [mg/L] | inhibition at 0.1 µg/mL (Hsp90α) [%] | inhibition at 1 µg/mL (Hsp90α) [%] | inhibition at 10 µg/mL (Hsp90α) [%] | inhibition at 100 µg/mL (Hsp90α) [%] | CC50 at 72 h [13] [mg/L] | MIC (E. coli (ATCC:3008) [14]) [mg/L] | IC50 [15] [µM] | inhibition at 0.01 µg/mL [15] [%] | inhibition at 0.1 µg/mL [15] [%] | other results |
| --- | --- | --- | --- | --- | --- | --- | --- | --- | --- | --- | --- | --- | --- | --- | --- | --- | --- | --- | --- | --- | --- |
| Cc1ccc(S(=O)(=O)Nn2c(N)c(C#N)cc(C#N)c2=O)cc1 [15b, N-(6-Amino-3,5-dicyano-2-oxopyridin-1(2H)-yl)-4-methylbenzenesulfonamide] | no activity | 13.3 ± 0.50 | no activity | no activity | 20.0 ± 0.10 | 33.3 ± 0.10 | no activity | no activity | no activity | – | – | – | – | – | – | – | – | – | – | – | mean % of reduction, CBV4 (coxsackievirus B4 (CBV4)): 40.0 ± 0.20%; mean % of reduction, herpes simplex virus ([3]; nontoxic dose of compound, average of three independent measurements): 30.0 ± 0.30% |
| CCOC(=O)c1cc(C#N)c(=O)n(NS(=O)(=O)c2ccccc2)c1N [15c, Ethyl 2-Amino-5-cyano-6-oxo-1-(phenylsulfonamido)-1,6-dihydropyridine-3-carboxylate] | no activity | 36.7 ± 0.30 | no activity | no activity | – | 20.0 ± 0.15 | no activity | no activity | no activity | 260 (≈ 718 µM) | 90 (≈ 248 µM) | 8.42 | 26.1 | 48.7 | 72.7 | 250 (≈ 690 µM) | – | – | – | – | CC50 at 72 h [12]: 260 mg/L (≈ 718 µM); IC50 ([6]; Hepatovirus A, FRhK-4): 88 mg/L (≈ 243 µM) |
| CCOC(=O)c1cc(C#N)c(=O)n(NS(=O)(=O)c2ccc(C)cc2)c1N [15d, Ethyl 2-Amino-5-cyano-1-(4-methylphenylsulfonamido)-6-oxo-1,6-dihydropyridine-3-carboxylate] | – | 30.0 ± 0.10 | – | – | 36.7 ± 0.25 | 20.0 ± 0.20 | 19.6 ± 1.5 mm | – | – | 240 (≈ 638 µM) | 90 (≈ 239 µM) | 10.5 | 25.9 | 57.4 | 89.9 | 220 (≈ 584 µM) | 1000 (≈ 2660 µM) | 12.4 | 11.1 | 20.7 | inhibition at 1 µg/mL [15]: 39.9%; inhibition at 10 µg/mL [15]: 56.1%; zone of inhibition at 15000 µg/mL (S. aureus (ATCC:6538) [9]): 11.3 ± 1.1 mm; zone of inhibition at 15000 µg/mL (S. mutans (ATCC:25175) [10]): 9 ± 1 mm |
| CNC(C)C1CCC(N)C(OC2C(N)CC(N)C(OC3OCC(C)(O)C(NC)C3O)C2O)O1 (stereo not drawn) [gentamicin] | – | – | 35.0 ± 0.1 mm | – | – | – | 25.0 ± 0.1 mm | – | – | – | – | – | – | – | – | – | 31.2 (≈ 65.4 µM) | – | – | – | MIC (K. pneumonia (ATCC:4415) [16]): 62.5 mg/L (≈ 131 µM); MIC [17]: 125 mg/L (≈ 262 µM) |
| C[C@@H]1[C@H](O)[C@@H](C)/C=C/C=C/CC/C=C/C=C/C=C/C=C/C(O[C@H]2O[C@H](C)[C@@H](O)[C@H](N)[C@@H]2O)CC2O[C@](O)(CC(O)C(O)CCC(O)CC(O)CC(O)CC(=O)O[C@H]1C)CC(O)C2C(=O)O (stereo partly drawn) [nystatin, reference compound] | – | – | – | 28.0 ± 0.2 mm | – | – | – | – | – | – | – | – | – | – | – | – | – | – | – | – | MIC, C. albicans (ATCC:10231) (C. albicans (ATCC:10231) [18]): 31.25 mg/L (≈ 33.7 µM) |
| Nc1ccc(S(=O)(=O)Nc2ncccn2)cc1 [sulfadiazine, reference compound] | – | – | 24.0 ± 1.4 mm | no activity | – | – | 19.8 ± 0.4 mm | – | – | – | – | – | – | – | – | – | 250 (≈ 999 µM) | 0.803 | 28.7 | 46.8 | MIC (K. pneumonia (ATCC:4415) [16]): 250 mg/L (≈ 999 µM); MIC [17]: 250 mg/L (≈ 999 µM); inhibition at 1 µg/mL [15]: 60.2%; inhibition at 10 µg/mL [15]: 76.7%; MIC (S. mutans (ATCC:25175) [19]): 125 mg/L (≈ 499 µM); zone of inhibition at 15000 µg/mL (S. aureus (ATCC:6538) [9]): 31.3 ± 2.1 mm; MIC (S. aureus (ATCC:6538) [20]): 500 mg/L (≈ 2000 µM); zone of inhibition at 15000 µg/mL (S. mutans (ATCC:25175) [10]): 16.3 ± 1.1 mm |
